Reference: ChEMBL document CHEMBL3593159, “Identification of 5-nitrofuran-2-amide derivatives that induce apoptosis in triple negative breast cancer cells by activating C/EBP-homologous protein expression” (Bioorg Med Chem, 2015)
Calls of active or inactive are those of the source. No cut-off for these calls is given here.

What was measured:
HCC1806 [1] = assay: Cytotoxicity against human HCC1806 cells assessed as reduction in cell viability incubated for 3 days by cell-titer-Glo reagent based assay; type: functional; settings: for IC50: HCC1806, 72 h
Procedure, shortened: (§1)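 Viability by CellTiter-Glo (ATP read-out). Cells plated at 3 × 10³/well in 384-well format overnight, then exposed to compound over a range (0.125–20 µM for initial series) for 3 d in RPMI 1640 with 10% FBS at 37°C, 5% CO₂. IC₅₀ fitted from dose–response curve.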

HCC1143 = assay: Cytotoxicity against human HCC1143 cells assessed as reduction in cell viability incubated for 3 days by cell-titer-Glo reagent based assay; type: functional; settings: HCC1143, 72 h; procedure, shortened: as §1
HCC38 = assay: Cytotoxicity against human HCC38 cells assessed as reduction in cell viability incubated for 3 days by cell-titer-Glo reagent based assay; type: functional; settings: HCC38, 72 h; procedure, shortened: as §1
HCC1806 [2] = assay: Induction of apoptosis in human HCC1806 cells assessed as increase in caspase-3 cleavage at 10 uM incubated for 8 and 24 hrs by Western blotting method; type: functional, cell-based
Procedure, shortened: (§2)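 HCC-1806 cells (8 × 10⁵ per 60-mm dish) treated with 10 µM for the indicated times, lysed in buffer with EDTA and phosphatase inhibitors; 20 µg protein on 7% SDS-PAGE, PVDF transfer, primary then HRP secondary antibodies (1:3000). α-Tubulin loading control; representative of 3 experiments.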

HCC1806 [3] = assay: Induction of apoptosis in human HCC1806 cells assessed as reduction in cell number at 10 uM incubated for 24 hrs by live-cell phase-contrast microscopy; type: functional, cell-based
Procedure, shortened: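 Near-confluent HCC-1806 cultures treated with 10 µM compound or DMSO for 24 h, then imaged by live-cell phase-contrast microscopy at 10× magnification.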

HCC1806 [4] = assay: Increase in CHOP mRNA expression in human HCC1806 cells incubated for 8 hrs by qRT-PCR method; type: functional, cell-based
Procedure, shortened: (§3)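 HCC-1806 cells (4 × 10⁵/well, 6-well) treated at a series of concentrations for 8 h; total RNA by TRIzol, 2 µg reverse transcribed, CHOP mRNA by qRT-PCR. Means of 4 replicate wells, 3 experiments, t-test vs DMSO.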

HCC1806 [5] = assay: Increase in CHOP mRNA expression in human HCC1806 cells at 10 uM by qRT-PCR method; type: functional, cell-based; settings: TDE = time-dependent effect
Procedure, shortened: (§4)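 HCC-1806 cells (4 × 10⁵/well) exposed to 10 µM over a time course; CHOP mRNA by qRT-PCR after TRIzol extraction and reverse transcription of 2 µg RNA. Means of 4 replicate wells, 3 experiments, t-test vs 0 h.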

HCC1806 [6] = assay: Increase in CHOP mRNA expression in human HCC1806 cells incubated for 8 hrs by qRT-PCR method relative to control; type: functional; procedure, shortened: as §3
HCC1806 [7] = assay: Increase in CHOP mRNA expression in human HCC1806 cells at 10 uM by qRT-PCR method relative to control; type: functional; procedure, shortened: as §4
HCC1806 [8] = assay: Increase in CHOP protein expression in human HCC1806 cells at 10 uM incubated for 2 and 24 hrs by Western blotting method; type: functional, cell-based; settings: in the assay text read “4 and 24 hrs” for “2 and 24 hrs”; procedure, shortened: as §2
MCF7 = assay: Cytotoxicity against human MCF7 cells assessed as reduction in cell viability incubated for 3 days by cell-titer-Glo reagent based assay; type: functional
Procedure, shortened: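 HCC-1806 and MCF7 cells exposed to compound for 3 d, viability read by CellTiter-Glo kit; means of 4 replicate wells, representative of 3 independent experiments.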

HCC1806 [9] = assay: Increase in ATF4 mRNA expression in human HCC1806 cells at 10 uM incubated for 2 to 8 hrs by qRT-PCR method; type: functional, cell-based
Procedure, shortened: (§5)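 HCC-1806 cells treated with 10 µM over a time course; ATF4, GADD34 or Bim mRNA by qRT-PCR. Means of 4 replicate wells, representative of 3 experiments, Student's t-test vs DMSO-treated cells.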

HCC1806 [10] = assay: Increase in ATF4 protein in human HCC1806 cells at 10 uM incubated for 2 to 8 hrs by Western blotting method; type: functional, cell-based; procedure, shortened: as §2
HCC1806 [11] = assay: Increase in eIF2alpha phosphorylation in human HCC1806 cells at 10 uM incubated for 1 to 24 hrs by Western blotting method; type: functional, cell-based; procedure, shortened: as §2
HCC1806 [12] = assay: Increase in GADD34 mRNA expression in human HCC1806 cells at 10 uM incubated for 2 to 24 hrs by qRT-PCR method; type: functional, cell-based; settings: TDE = time-dependent effect; procedure, shortened: as §5
HCC1806 [13] = assay: Reduction in eIF2alpha phosphorylation in human HCC1806 cells at 10 uM incubated for 1 to 24 hrs by Western blotting method; type: functional, cell-based; procedure, shortened: as §2
HCC1806 [14] = assay: Reduction in ATF4 protein in human HCC1806 cells at 10 uM incubated for 2 to 8 hrs by Western blotting method; type: functional, cell-based; procedure, shortened: as §2
HCC1806 [15] = assay: Increase in XBP1 mRNA splicing in human HCC1806 cells at 10 uM incubated for 2 hrs by RT-PCR method (reference value: 11%); type: functional
Procedure, shortened: (§6)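 HCC-1806 cells given 10 µM compound or tunicamycin 1 µg/mL over a time course; XBP1 RT-PCR products resolved on agarose gel, GAPDH internal control. Spliced fraction by densitometry as XBP1s/(XBP1s+XBP1u) × 100%; 3 experiments.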

HCC1806 [16] = assay: Increase in XBP1 mRNA splicing in human HCC1806 cells at 10 uM incubated for 4 hrs by RT-PCR method (reference value: 11%); type: functional; procedure, shortened: as §6
HCC1806 [17] = assay: Increase in XBP1 mRNA splicing in human HCC1806 cells at 10 uM incubated for 8 hrs by RT-PCR method (reference value: 11%); type: functional; procedure, shortened: as §6
HCC1806 [18] = assay: Increase in XBP1 mRNA splicing in human HCC1806 cells at 10 uM incubated for 24 hrs by RT-PCR method (reference value: 11%); type: functional; procedure, shortened: as §6
HEK-293T [19] = assay: Increase in UPRE-mediated luciferase expression in HEK293T cells stably transfected with UPRE-luciferase gene at 10 uM incubated for 24 hrs by luciferase reporter gene assay relative to control; type: functional, Homo sapiens
Procedure, shortened: (§7)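 HEK293T cells stably carrying CHOP-, ERSE- or UPRE-luciferase reporters plated 7 × 10³/well in 384-well plates, after 16 h given compound (10 µM), tunicamycin 1 µg/mL or DMSO for 24 h; luciferase by Bright-Glo. Means of 4 replicate wells, representative of 3 experiments.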

HEK-293T [20] = assay: Increase in ERSE-mediated luciferase expression in HEK293T cells stably transfected with ERSE-luciferase gene at 10 uM incubated for 24 hrs by luciferase reporter gene assay; type: functional, cell-based; settings: Homo sapiens; procedure, shortened: as §7
HCC1806 [21] = assay: Cytotoxicity against human HCC1806 cells assessed as reduction in cell viability at 5 uM incubated for 48 hrs in presence of control siRNA by cell-titer-Glo reagent based assay; type: functional
Procedure, shortened: (§8)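 HCC-1806 cells in serum-free RPMI transfected with 20 nM CHOP or scrambled siRNA by lipofection; after 6 h medium replaced with 10% FBS RPMI and compound (5 µM) or DMSO added for 48 h in 96-well format. Viability by CellTiter-Glo; 3 independent experiments, Student's t-test vs DMSO.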

HCC1806 [22] = assay: Cytotoxicity against human HCC1806 cells assessed as reduction in cell viability at 5 uM incubated for 48 hrs in presence of CHOP siRNA by cell-titer-Glo reagent based assay; type: functional; procedure, shortened: as §8
HCC1806 [23] = assay: Increase in CHOP mRNA expression in human HCC1806 cells at 5 uM in presence of control siRNA incubated for 48 hrs by qRT-PCR method; type: functional, cell-based
Procedure, shortened: (§9)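 HCC-1806 cells transfected with CHOP or scrambled siRNA; 6 h later treated with 5 µM compound or DMSO for 48 h. CHOP mRNA by RT-PCR with GAPDH as internal control; 3 independent experiments.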

HCC1806 [24] = assay: Increase in CHOP mRNA expression in human HCC1806 cells at 5 uM in presence of CHOP siRNA incubated for 48 hrs by qRT-PCR method; type: functional, cell-based; procedure, shortened: as §9
HCC1806 [25] = assay: Reduction in Bcl-2 protein expression in human HCC1806 cells at 10 uM incubated for 2 to 24 hrs by Western blotting method; type: functional, cell-based; procedure, shortened: as §2
HCC1806 [26] = assay: Increase in Bim mRNA expression in human HCC1806 cells at 10 uM by RT-PCR method; type: functional, cell-based; settings: TDE = time-dependent effect; procedure, shortened: as §5
HCC1806 [27] = assay: Increase in cleaved caspase-4 protein expression in human HCC1806 cells at 10 uM incubated for 8 to 24 hrs by Western blotting method; type: functional, cell-based; procedure, shortened: as §2

## CC1CCN(c2ccc(NC(=O)c3ccc([N+](=O)[O-])o3)cc2)CC1
HCC1806 [1]
  Activity: Dose-dependent effect
  IC50: 2.8 µM
HCC1143
  IC50: 2.1 µM
HCC38
  IC50: 2.5 µM
HCC1806 [2]
  Activity: Active
HCC1806 [3]
  Activity: Active
HCC1806 [4]
  Activity: Dose-dependent effect
HCC1806 [5]
  Activity: tde
HCC1806 [6]
  fold change (FC): 9
HCC1806 [7]
  fold change (FC): 9
HCC1806 [8]
  Activity: Active
MCF7
  Activity: Dose-dependent effect
HCC1806 [9]
  Activity: Active
HCC1806 [10]
  Activity: Active
HCC1806 [11]
  Activity: Active
HCC1806 [12]
  Activity: tde
HCC1806 [13]
  Activity: Active
HCC1806 [14]
  Activity: Active
HCC1806 [15]
  Activity: 19.6%
HCC1806 [16]
  Activity: 16.4%
HCC1806 [17]
  Activity: 14.2%
HCC1806 [18]
  Activity: 15.3%
HEK-293T [19]
  fold change (FC): < 2
HEK-293T [20]
  Activity: inactive
HCC1806 [21]
  Activity: Active
HCC1806 [22]
  Activity: inactive
HCC1806 [23]
  Activity: Active
HCC1806 [24]
  Activity: Active
HCC1806 [25]
  Activity: Active
HCC1806 [26]
  Activity: tde
HCC1806 [27]
  Activity: Active

## Cc1cccc(NC(=O)c2ccc([N+](=O)[O-])o2)c1C
HCC1806 [1]
  IC50: 9.7 µM

## Cc1cc(NC(=O)c2ccc([N+](=O)[O-])o2)c(C)cc1I
HCC1806 [1]
  IC50: 3 µM

## COc1ccc(Cl)cc1NC(=O)c1ccc([N+](=O)[O-])o1
HCC1806 [1]
  IC50: 7 µM

## O=C(Nc1ccc(Cl)cc1)c1ccc([N+](=O)[O-])o1
HCC1806 [1]
  IC50: 5.1 µM

## O=C(Nc1cc(Cl)ccc1Cl)c1ccc([N+](=O)[O-])o1
HCC1806 [1]
  IC50: 8.6 µM

## O=C(Nc1ccc(N2CCCCC2)c(Cl)c1)c1ccc([N+](=O)[O-])o1
HCC1806 [1]
  IC50: 3.5 µM
HCC1143
  IC50: 4.5 µM
HCC38
  IC50: 3.8 µM

## CC1CCN(c2ccc(NC(=O)c3ccco3)cc2)CC1
HCC1806 [1]
  IC50: > 40 µM

## CC(C)Cc1ccccc1NC(=O)c1ccc([N+](=O)[O-])o1
HCC1806 [1]
  IC50: > 40 µM

## CCc1cc(I)ccc1NC(=O)c1ccc([N+](=O)[O-])o1
HCC1806 [1]
  IC50: 5.5 µM
